From ChEMBL document CHEMBL3351928, “Discovery of clinical candidate 1-(4-(3-(4-(1H-benzo[d]imidazole-2-carbonyl)phenoxy)pyrazin-2-yl)piperidin-1-yl)ethanone (AMG 579), a potent, selective, and efficacious inhibitor of phosphodiesterase 10A (PDE10A)” (J Med Chem, 2014)

What was measured:
[1] = biological target: cAMP and cAMP-inhibited cGMP 3',5'-cyclic phosphodiesterase 10A (Homo sapiens, UniProt Q9Y233); assay: Inhibition of human recombinant PDE10A using cAMP as substrate incubated for 30 mins prior to substrate addition measured after 3 hrs to overnight by IMAP FRET assay
Sequence of cAMP and cAMP-inhibited cGMP 3',5'-cyclic phosphodiesterase 10A (Q9Y233 whole entry): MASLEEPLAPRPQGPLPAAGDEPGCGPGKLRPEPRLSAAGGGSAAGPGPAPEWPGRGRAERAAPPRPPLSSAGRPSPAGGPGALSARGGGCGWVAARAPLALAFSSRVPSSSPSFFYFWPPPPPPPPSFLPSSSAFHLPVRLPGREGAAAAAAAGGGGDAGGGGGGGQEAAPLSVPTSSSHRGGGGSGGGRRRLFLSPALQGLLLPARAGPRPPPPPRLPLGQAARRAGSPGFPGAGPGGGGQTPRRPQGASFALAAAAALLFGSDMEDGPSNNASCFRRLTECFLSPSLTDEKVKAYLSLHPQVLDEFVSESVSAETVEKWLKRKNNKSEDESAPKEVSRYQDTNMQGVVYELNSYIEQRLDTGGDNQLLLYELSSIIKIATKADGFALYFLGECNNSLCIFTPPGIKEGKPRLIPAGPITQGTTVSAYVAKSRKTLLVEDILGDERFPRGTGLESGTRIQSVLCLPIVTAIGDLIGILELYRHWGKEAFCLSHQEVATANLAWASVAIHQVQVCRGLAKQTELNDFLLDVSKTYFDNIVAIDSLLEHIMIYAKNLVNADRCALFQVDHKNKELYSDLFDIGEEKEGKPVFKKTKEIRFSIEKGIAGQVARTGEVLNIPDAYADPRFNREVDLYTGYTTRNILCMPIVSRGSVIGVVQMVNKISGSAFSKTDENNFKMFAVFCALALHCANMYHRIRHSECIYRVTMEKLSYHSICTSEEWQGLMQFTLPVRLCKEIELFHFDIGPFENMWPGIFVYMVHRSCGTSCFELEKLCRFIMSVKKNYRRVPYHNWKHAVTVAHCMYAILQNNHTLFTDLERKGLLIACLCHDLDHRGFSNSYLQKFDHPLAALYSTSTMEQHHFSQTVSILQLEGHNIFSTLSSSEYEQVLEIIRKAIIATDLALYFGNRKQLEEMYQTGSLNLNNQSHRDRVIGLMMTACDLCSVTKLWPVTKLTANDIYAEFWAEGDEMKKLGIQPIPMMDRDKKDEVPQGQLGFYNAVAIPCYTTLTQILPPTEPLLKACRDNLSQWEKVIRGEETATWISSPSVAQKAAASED

[2] = Metabolic stability in human liver microsomes assessed as clearance at 1 uM in presence of NADPH at 37 degC incubated for 30 mins; format: ADME; conditions: read-out: CLH
[3] = Metabolic stability in rat liver microsomes assessed as clearance at 1 uM in presence of NADPH at 37 degC incubated for 30 mins; format: ADME; conditions: read-out: CLH
Rattus norvegicus [4] = assay: Target occupancy of PDE10A in Sprague-Dawley rat striatum at 10 mg/kg, po administered as single dose measured 1 hr post dosing and 10 mins post iv dosing of tracer by LC-MS/MS method; format: functional
Rattus norvegicus [5] = assay: Target occupancy of PDE10A in Sprague-Dawley rat striatum measured 1 hr post dosing and 10 mins post iv dosing of tracer by LC-MS/MS method; format: functional, organism-based
In short: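 Sprague-Dawley rats received oral doses of 0.1, 0.3, 1, 3, 10 and 30 mg/kg, n = 4 per dose. Tissue was taken 1 h after dosing and 10 min after IV tracer. Striatal tracer was compared with thalamic tracer by LC-MS/MS. An occupancy EC50 was calculated against total plasma concentration.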

Rattus norvegicus [6] = assay: Reversal of PCP-induced hyperlocomotor activity in Sprague-Dawley rat assessed as effect on locomotor activity administered orally 1 hr before PCP dosing and measured at 10 mins intervals over 2 hrs period; format: functional; conditions: po, read-out: MED
In short: (§1)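 Adult male Sprague-Dawley rats (250–280 g) were first acclimated to the test cage for 60 min. They then received oral doses of 0.1, 0.3, 1 or 3 mg/kg, n = 10. After 1 h they were given PCP 8 mg/kg subcutaneously. Photobeam breaks were collected at 10 min intervals and compiled over 2 h. Groups were compared with vehicle by one-way ANOVA followed by Dunnett's test, and the minimum effective dose was determined.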

Rattus norvegicus [7] = assay: Effect on locomotor activity in orally dosed Sprague-Dawley rat measured at 10 mins intervals over 2 hrs period; format: ADME, organism-based; conditions: in vivo, po; in short: as §1
[8] = Clearance in rat at 2 mg/kg, iv; format: ADME, organism-based; design: dose 2 mg/kg, route intravenous; conditions: in vivo
[9] = Volume of distribution at steady state in rat at 2 mg/kg, iv; format: ADME, organism-based; design: dose 2 mg/kg, route intravenous; conditions: in vivo, read-out: Vdss
[10] = (§2) AUC in rat at 2 mg/kg, iv; format: ADME, organism-based, Plasma; design: dose 2 mg/kg, route intravenous; conditions: plasma
[11] = (§3) AUC in rat at 10 mg/kg, po; format: ADME, organism-based, Plasma; design: dose 10 mg/kg, route oral; conditions: plasma
[12] = Half life in rat at 2 mg/kg, iv; format: ADME, organism-based; design: dose 2 mg/kg, route intravenous; conditions: in vivo
[13] = Half life in rat at 10 mg/kg, po; format: ADME, organism-based; design: dose 10 mg/kg, route oral; conditions: in vivo
[14] = (§4) Oral bioavailability in rat at 10 mg/kg; format: ADME, organism-based; conditions: in vivo
[15] = Half life in dog at 0.5 mg/kg, po; format: ADME, organism-based, Canis lupus familiaris; design: dose 0.5 mg/kg, route oral; conditions: in vivo
[16] = Oral bioavailability in dog at 0.5 mg/kg; format: ADME, organism-based, Canis lupus familiaris; conditions: in vivo
[17] = AUC in dog at 0.5 mg/kg, po; format: ADME, organism-based, Canis lupus familiaris; design: dose 0.5 mg/kg, route oral; conditions: plasma
[18] = Clearance in dog at 0.5 mg/kg, iv; format: ADME, organism-based, Canis lupus familiaris; design: dose 0.5 mg/kg, route intravenous; conditions: in vivo
[19] = Clearance in non-human primates at 0.5 mg/kg, iv; format: ADME, organism-based; design: dose 0.5 mg/kg, route intravenous; conditions: monkey, in vivo
[20] = Volume of distribution at steady state in dog at 0.5 mg/kg, iv; format: ADME, organism-based, Canis lupus familiaris; design: dose 0.5 mg/kg, route intravenous; conditions: in vivo, read-out: Vdss
[21] = Volume of distribution at steady state in non-human primates at 0.5 mg/kg, iv; format: ADME, organism-based; design: dose 0.5 mg/kg, route intravenous; conditions: monkey, in vivo, read-out: Vdss
Rattus norvegicus [22] = assay: as §2; format: ADME, organism-based, Plasma; design: dose 2 mg/kg, route intravenous; conditions: in vivo
Rattus norvegicus [23] = assay: as §3; format: ADME, organism-based, Plasma; design: dose 10 mg/kg, route oral; conditions: in vivo
[24] = AUC in dog at 0.5 mg/kg, iv; format: ADME, organism-based, Canis lupus familiaris; design: dose 0.5 mg/kg, route intravenous; conditions: plasma
[25] = AUC in non-human primates at 0.5 mg/kg, iv; format: ADME, organism-based; design: dose 0.5 mg/kg, route intravenous; conditions: monkey, plasma
[26] = Half life in dog at 0.5 mg/kg, iv; format: ADME, organism-based, Canis lupus familiaris; design: dose 0.5 mg/kg, route intravenous; conditions: in vivo
[27] = Half life in non-human primates at 0.5 mg/kg, iv; format: ADME, organism-based; design: dose 0.5 mg/kg, route intravenous; conditions: monkey, in vivo
Rattus norvegicus [28] = assay: as §4; format: ADME, organism-based; conditions: in vivo
[29] = AUC in dog at 1 mg/kg, po; format: ADME, organism-based, Canis lupus familiaris; design: dose 1 mg/kg, route oral; conditions: plasma
[30] = AUC in non-human primates at 0.5 mg/kg, po; format: ADME, organism-based; design: dose 0.5 mg/kg, route oral; conditions: monkey, plasma
[31] = Half life in dog at 1 mg/kg, po; format: ADME, organism-based, Canis lupus familiaris; design: dose 1 mg/kg, route oral; conditions: in vivo
[32] = Half life in non-human primates at 0.5 mg/kg, po; format: ADME, organism-based; design: dose 0.5 mg/kg, route oral; conditions: monkey, in vivo
[33] = Oral bioavailability in dog at 1 mg/kg; format: ADME, organism-based, Canis lupus familiaris; conditions: in vivo
[34] = Oral bioavailability in non-human primates at 0.5 mg/kg; format: ADME, organism-based; conditions: monkey, in vivo
Phosphodiesterase 1 = Phosphodiesterase 1 (Homo sapiens, UniProt P54750+Q01064+Q14123); assay: Inhibition of PDE1 (unknown origin); format: protein assay
[35] = biological target: cGMP-dependent 3',5'-cyclic phosphodiesterase (Homo sapiens, UniProt O00408); assay: Inhibition of PDE2 (unknown origin)
Sequence of cGMP-dependent 3',5'-cyclic phosphodiesterase (O00408 whole entry): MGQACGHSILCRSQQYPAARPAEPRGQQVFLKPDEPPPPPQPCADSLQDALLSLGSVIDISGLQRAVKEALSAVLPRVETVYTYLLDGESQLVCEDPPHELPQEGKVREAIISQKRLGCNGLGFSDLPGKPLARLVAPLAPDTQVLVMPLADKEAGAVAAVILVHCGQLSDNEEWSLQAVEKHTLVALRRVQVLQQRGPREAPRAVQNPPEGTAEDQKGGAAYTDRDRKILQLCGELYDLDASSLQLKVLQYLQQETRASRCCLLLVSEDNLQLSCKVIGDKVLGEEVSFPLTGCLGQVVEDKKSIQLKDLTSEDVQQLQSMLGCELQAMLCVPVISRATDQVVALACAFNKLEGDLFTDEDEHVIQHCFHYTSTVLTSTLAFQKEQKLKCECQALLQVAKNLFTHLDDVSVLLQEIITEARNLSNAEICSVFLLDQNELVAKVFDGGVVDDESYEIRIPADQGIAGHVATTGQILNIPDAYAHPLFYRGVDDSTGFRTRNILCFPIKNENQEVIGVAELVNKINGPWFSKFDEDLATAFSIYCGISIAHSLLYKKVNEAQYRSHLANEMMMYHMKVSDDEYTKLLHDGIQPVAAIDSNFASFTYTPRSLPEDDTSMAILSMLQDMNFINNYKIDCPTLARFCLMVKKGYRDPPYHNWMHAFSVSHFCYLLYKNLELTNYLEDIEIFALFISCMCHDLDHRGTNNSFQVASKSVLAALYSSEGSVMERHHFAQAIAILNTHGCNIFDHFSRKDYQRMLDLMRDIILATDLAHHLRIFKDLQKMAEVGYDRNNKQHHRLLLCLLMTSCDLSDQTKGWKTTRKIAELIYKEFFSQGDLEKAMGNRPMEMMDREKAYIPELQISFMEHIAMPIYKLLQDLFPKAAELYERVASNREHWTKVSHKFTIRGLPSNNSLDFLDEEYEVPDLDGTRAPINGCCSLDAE

Phosphodiesterase 3 = Phosphodiesterase 3 (Homo sapiens, UniProt Q14432+Q13370); assay: Inhibition of PDE3 (unknown origin); format: protein assay
Phosphodiesterase 4 = Phosphodiesterase 4 (Homo sapiens, UniProt P27815+Q08499+Q07343+Q08493); assay: Inhibition of PDE4 (unknown origin); format: protein assay
[36] = biological target: cGMP-specific 3',5'-cyclic phosphodiesterase (Canis lupus familiaris, UniProt O77746); assay: Inhibition of PDE5 (unknown origin); design: species or system Homo sapiens
Phosphodiesterase 6 = assay: Inhibition of PDE6 (unknown origin); format: protein assay, Homo sapiens
Phosphodiesterase 7 = Phosphodiesterase 7 (Homo sapiens, UniProt Q13946+Q9NP56); assay: Inhibition of PDE7 (unknown origin); format: protein assay
Phosphodiesterase 8 = Phosphodiesterase 8 (Homo sapiens, UniProt O95263+O60658); assay: Inhibition of PDE8 (unknown origin); format: protein assay
[37] = biological target: High affinity cGMP-specific 3',5'-cyclic phosphodiesterase 9A (Homo sapiens, UniProt O76083); assay: Inhibition of PDE9 (unknown origin)
Sequence of High affinity cGMP-specific 3',5'-cyclic phosphodiesterase 9A (O76083 whole entry): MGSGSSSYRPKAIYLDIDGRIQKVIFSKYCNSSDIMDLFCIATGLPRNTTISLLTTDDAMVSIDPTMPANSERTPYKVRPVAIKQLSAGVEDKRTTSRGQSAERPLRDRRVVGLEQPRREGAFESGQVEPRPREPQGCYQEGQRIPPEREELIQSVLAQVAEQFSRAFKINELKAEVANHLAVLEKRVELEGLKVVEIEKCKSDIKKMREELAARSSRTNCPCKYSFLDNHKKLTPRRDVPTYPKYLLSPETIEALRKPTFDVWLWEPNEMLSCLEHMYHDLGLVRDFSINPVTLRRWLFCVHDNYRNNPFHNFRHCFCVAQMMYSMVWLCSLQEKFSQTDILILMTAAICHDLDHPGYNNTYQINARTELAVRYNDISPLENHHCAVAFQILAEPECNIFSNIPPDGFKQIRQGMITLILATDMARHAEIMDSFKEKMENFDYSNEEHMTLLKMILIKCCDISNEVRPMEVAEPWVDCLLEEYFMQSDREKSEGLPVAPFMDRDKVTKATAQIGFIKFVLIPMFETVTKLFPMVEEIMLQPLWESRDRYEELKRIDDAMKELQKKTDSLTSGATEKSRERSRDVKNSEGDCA

[38] = biological target: Dual 3',5'-cyclic-AMP and -GMP phosphodiesterase 11A (Homo sapiens, UniProt Q9HCR9); assay: Inhibition of PDE11 (unknown origin)
Sequence of Dual 3',5'-cyclic-AMP and -GMP phosphodiesterase 11A (Q9HCR9 whole entry): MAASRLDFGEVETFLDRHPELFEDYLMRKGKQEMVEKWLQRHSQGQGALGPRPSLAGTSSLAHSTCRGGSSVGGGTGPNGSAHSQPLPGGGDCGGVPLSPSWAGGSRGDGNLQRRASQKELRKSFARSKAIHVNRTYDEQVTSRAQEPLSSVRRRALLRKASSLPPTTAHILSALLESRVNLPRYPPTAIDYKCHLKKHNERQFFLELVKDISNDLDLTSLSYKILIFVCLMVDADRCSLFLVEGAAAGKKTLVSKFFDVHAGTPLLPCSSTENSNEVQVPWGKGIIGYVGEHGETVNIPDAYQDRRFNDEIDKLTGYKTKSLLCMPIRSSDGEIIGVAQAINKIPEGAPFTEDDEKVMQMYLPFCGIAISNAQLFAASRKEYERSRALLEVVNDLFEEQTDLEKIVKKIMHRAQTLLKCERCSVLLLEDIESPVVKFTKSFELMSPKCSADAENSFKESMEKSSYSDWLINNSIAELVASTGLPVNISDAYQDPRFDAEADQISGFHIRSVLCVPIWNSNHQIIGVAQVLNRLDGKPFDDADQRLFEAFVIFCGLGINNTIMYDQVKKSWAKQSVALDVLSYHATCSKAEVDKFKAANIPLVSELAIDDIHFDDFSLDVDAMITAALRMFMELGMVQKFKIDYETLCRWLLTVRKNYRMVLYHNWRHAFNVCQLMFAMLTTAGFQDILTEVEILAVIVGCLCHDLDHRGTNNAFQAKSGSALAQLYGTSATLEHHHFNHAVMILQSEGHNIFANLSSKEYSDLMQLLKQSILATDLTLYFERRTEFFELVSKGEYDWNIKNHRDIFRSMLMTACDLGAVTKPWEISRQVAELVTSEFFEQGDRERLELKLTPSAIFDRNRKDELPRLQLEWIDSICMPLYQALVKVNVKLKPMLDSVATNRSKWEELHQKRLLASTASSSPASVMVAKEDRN

O=C(c1ccc(Oc2nccnc2C2CCOCC2)cc1)c1nc2ccccc2[nH]1
IC50 [1]: 0.8 nM
microsomal CLint at 1 µM [2]: 50 µL/min/mg
microsomal CLint at 1 µM [3]: 119 µL/min/mg
Occ (Rattus norvegicus [4]): 91%
EC50 (Rattus norvegicus [5]): 117 nM
Occ (Rattus norvegicus [5]): Dose-dependent effect
minimal effective dose (Rattus norvegicus [6]): 1 mg/kg
Activity (Rattus norvegicus [7]): Non-toxic
clearance [8]: 10.3 mL/min/kg
Vd [9]: 2.27 L/kg
AUC [10]: 7.75 µM·h
AUC [11]: 7.93 µM·h
half-life [12]: 4.26 h
half-life [13]: 3.99 h
bioavailability [14]: 22%

CC(=O)N1CCC(c2cccnc2Oc2ccc(C(=O)c3nc4ccccc4[nH]3)cc2)CC1
half-life [15]: 5.07 h
bioavailability [16]: 45%
AUC [17]: 9.59 µM·h
IC50 [1]: 0.1 nM
microsomal CLint at 1 µM [2]: 29 µL/min/mg
microsomal CLint at 1 µM [3]: 463 µL/min/mg
Occ (Rattus norvegicus [4]): 86.5%
EC50 (Rattus norvegicus [5]): 965 nM
Occ (Rattus norvegicus [5]): Dose-dependent effect
minimal effective dose (Rattus norvegicus [6]): 0.3 mg/kg
Activity (Rattus norvegicus [7]): Non-toxic
clearance [8]: 50.5 mL/min/kg
clearance [18]: 0.867 mL/min/kg
clearance [19]: 13.7 mL/min/kg
Vd [9]: 31.2 L/kg
Vd [20]: 0.5 L/kg
Vd [21]: 1.62 L/kg
AUC (Rattus norvegicus [22]): 1.62 µM·h
AUC (Rattus norvegicus [23]): 5.07 µM·h
AUC [24]: 21.5 µM·h
AUC [25]: 1.61 µM·h
half-life [12]: 23.1 h
half-life [13]: 1.72 h
half-life [26]: 7.41 h
half-life [27]: 1.26 h
F (Rattus norvegicus [28]): 63%

O=C(c1ccc(Oc2ncccc2C2CCOCC2)cc1)c1nc2ccccc2[nH]1
microsomal CLint at 1 µM [2]: 100 µL/min/mg
microsomal CLint at 1 µM [3]: > 399 µL/min/mg
Occ (Rattus norvegicus [4]): 69.2%

CC(=O)N1CCC(c2nccnc2Oc2ccc(C(=O)c3nc4ccccc4[nH]3)cc2)CC1
IC50 [1]: 0.1 nM
microsomal CLint at 1 µM [2]: 20 µL/min/mg
microsomal CLint at 1 µM [3]: 41 µL/min/mg
Occ (Rattus norvegicus [4]): 86.3%
EC50 (Rattus norvegicus [5]): 711 nM
Occ (Rattus norvegicus [5]): Dose-dependent effect
minimal effective dose (Rattus norvegicus [6]): 0.3 mg/kg
Activity (Rattus norvegicus [7]): Non-toxic
clearance [8]: 9 mL/min/kg
clearance [18]: 1.23 mL/min/kg
clearance [19]: 5.67 mL/min/kg
Vd [9]: 0.81 L/kg
Vd [20]: 0.77 L/kg
Vd [21]: 0.83 L/kg
AUC [10]: 8.31 µM·h
AUC [11]: 19.8 µM·h
AUC [24]: 13.7 µM·h
AUC [29]: 16.9 µM·h
AUC [25]: 3.41 µM·h
AUC [30]: 2.4 µM·h
half-life [12]: 3.16 h
half-life [13]: 3.35 h
half-life [26]: 6.89 h
half-life [31]: 11 h
half-life [27]: 1.09 h
half-life [32]: 2.48 h
bioavailability [14]: 49%
bioavailability [33]: 72%
bioavailability [34]: 71%
IC50 (Phosphodiesterase 1): > 30000 nM
IC50 [35]: > 30000 nM
IC50 (Phosphodiesterase 3): > 30000 nM
IC50 (Phosphodiesterase 4): > 30000 nM
IC50 [36]: > 30000 nM
IC50 (Phosphodiesterase 6): > 30000 nM
IC50 (Phosphodiesterase 7): > 30000 nM
IC50 (Phosphodiesterase 8): > 30000 nM
IC50 [37]: > 30000 nM
IC50 [38]: > 30000 nM
